Source: PubChem
A selection: hits, their analogues and other compounds. The true share with any hit is near 1.9%.
CHRM4 antagonist = CHRM4 antagonism in calcium assay; CHO-hM4 cells, ACh EC80, Fluo-8 calcium fluorescence; inhibition, % at 3 µM; 360,000 compounds, 0.73% hits; AID 624125;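 active = inhibition above its plate's cutoff, the mean inhibition of sample wells plus 3 SD, cut at about 27% in these data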;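 also: 0% = acetylcholine EC80 with DMSO and 100% = DMSO without agonist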
Target sequence (P08173 whole entry, looked up): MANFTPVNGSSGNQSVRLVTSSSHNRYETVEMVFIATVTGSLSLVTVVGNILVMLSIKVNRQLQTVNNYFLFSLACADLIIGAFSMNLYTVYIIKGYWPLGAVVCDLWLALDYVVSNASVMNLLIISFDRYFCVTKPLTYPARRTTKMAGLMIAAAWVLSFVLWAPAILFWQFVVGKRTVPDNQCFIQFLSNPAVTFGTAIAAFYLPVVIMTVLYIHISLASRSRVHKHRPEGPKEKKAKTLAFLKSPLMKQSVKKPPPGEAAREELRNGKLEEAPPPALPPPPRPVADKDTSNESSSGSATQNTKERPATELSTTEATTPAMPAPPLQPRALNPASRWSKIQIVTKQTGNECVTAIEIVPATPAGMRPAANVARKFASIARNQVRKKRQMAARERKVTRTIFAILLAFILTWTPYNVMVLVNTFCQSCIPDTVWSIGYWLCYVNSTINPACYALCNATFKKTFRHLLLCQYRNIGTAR
M4 ag = agonists of human muscarinic M4 receptor (CHRM4); P08173; CHO-K1 hM4/Gqi5, Fluo-8 calcium fluorescence; vehicle 0%, full acetylcholine response 100%; activation, % at 3 µM; 360,000 compounds, 0.14% hits; AID 624127;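 active = activation above the run mean over all test wells plus 3 SD, cut at about 32% in these data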;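 also: peak over basal fluorescence ratio per well then scaled between controls; 0% = DMSO wells and 100% = acetylcholine at EC100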
CHRM5 PAM = positive allosteric modulators of human muscarinic M5 receptor; 360,000 compounds, 0.3% hits; activation, % at 3 µM; CHO-K1 hM5, Fluo-8 calcium, ACh EC20 PAM; 0% = ACh EC20, 100% = ACh EC100; P08912; AID 624038;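 active = activation above the run cutoff, the mean activation of all test compounds plus 3 SD, cut at about 18% in these data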
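Replicates: One well per compound, no replicates | System: Human M5 receptor in CHO-K1 cells | Benchmarks: Low control EC20 acetylcholine (0%), high control EC100 acetylcholine (100%) | Probe or stimulus: Acetylcholine, EC20 level | Times: Fluo-8 loading 80 min at 37 °C plus 30 min room temperature | Signal: Intracellular calcium via Fluo-8 fluorescence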
CHRM4 PAM = potentiates acetylcholine response at human M4 receptor. AID 624126. CHO-K1 hM4/Gqi5, Fluo-8 calcium fluorescence, ACh EC20; 0% = ACh EC20, 100% = maximal ACh. activation, % at 3 µM. 360,000 compounds, 0.4% hits;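 active = activation above its plate's cutoff, the mean activation of sample wells plus 3 SD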
M5 antag = antagonists of human muscarinic M5 receptor (CHRM5) | P08912 | CHO-hM5 cells, Fluo-8 calcium fluorescence, ACh EC80 | inhibition, % at 3 µM | 360,000 compounds, 0.59% hits;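 active = inhibition above a per-plate cutoff, the mean of that plate's test compounds plus 3 SD, cut at about 27% in these data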;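 also: 0% = acetylcholine EC80 with DMSO and 100% = DMSO without agonist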
CHRM5 agonist = agonists of human muscarinic M5 receptor (CHRM5); P08912; CHO-K1 hM5 cells, Fluo-8 calcium fluorescence; 0% DMSO wells, 100% maximal acetylcholine response; activation, % at 3 µM; 360,000 compounds, 0.19% hits;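 active = activation above the run's mean over test compounds plus 3 SD, cut at about 23% in these data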;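 also: signal is peak over basal fluorescence ratio across the kinetic read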
Numbers without * were called inactive.

SMILES	CHRM4 antagonist	M4 ag	CHRM5 PAM	CHRM4 PAM	M5 antag	CHRM5 agonist
COc1ccccc1N(CC(O)Cn1nc(C)cc1C)S(=O)(=O)c1ccccc1 (stereo not drawn)	4.4	1.8	6.5	-4.8	-6.9	-2.8
O=C(Nc1ccccc1-c1ccccc1)NC1CC2CCCC(C1)N2Cc1ccc(F)cc1 (stereo not drawn)	58.4*	0.8	-19.6	-22.9	34.5*	-9.9
CC1=C(C(=O)OCC2CCCO2)C(c2ccc(C)cc2)C2=C(CCCC2=O)N1 (stereo not drawn)	-9.3	1.5	19.7*	9.4	-4.1	-7.0
C[N+]1(C)CCC(=C(c2ccccc2)c2ccccc2)CC1	99.5*	0.1	-18.8	-16.6	98.7*	-1.9
CC1CCCC(NC(=S)Nc2ccc(SC(F)F)cc2)C1C (stereo not drawn)	13.5	10.4	-15.5	-13.7	30.7*	2.8
Cc1ccccc1OCC(=O)NCCCNC(=O)c1ccccn1	-15.2	1.1	4.0	16.4*	-2.9	-2.0
COc1ccc(OC)c(S(=O)(=O)Nc2cnc3ccccc3c2)c1	0.5	2.3	1.7	2.0	1.8	-1.4
O=c1[nH]c2ccccc2c2nc(-c3cccc(S(=O)(=O)N4CCCC4)c3)nn12	29.3*	1.5	-4.7	19.1	5.7	-3.1
CCOC(=O)c1ccc(NC(=S)N2CCSC2c2ccc(Br)cc2)cc1 (stereo not drawn)	27.9*	45.8*	1.6	-7.6	12.8	14.1
O=C(COC(=O)Cc1ccc(F)cc1)Nc1ccc(Cl)cn1	-4.5	-0.1	1.2	0.6	-4.1	-1.2
CC1CC(C)(C)OC(C[N+]2(C)CCCCC2)O1 (stereo not drawn)	36.5*	-0.1	-32.6	-46.1	31.4*	-19.9
Nc1nc2ccccc2cc1C(=O)NCc1ccc(-c2ccccc2)cc1	18.8	16.7	-17.1	-3.9	31.5*	9.7
COc1ccc(OC)c(/C=C2\NC(=O)NC2=O)c1	-7.6	1.6	-1.5	-2.4	-0.5	1.4
O=C(C1CCN(S(=O)(=O)N2CCOCC2)CC1)N1CCN(Cc2ccccc2)CC1	2.6	1.0	-1.3	1.7	4.7	1.9
Cc1ccc(SCC(=O)Nc2ccc(S(=O)(=O)Nc3ncccn3)cc2)cc1	5.0	0.6	-3.5	-2.9	12.5	-5.6
COc1ccc(OCc2cc(C(=O)NCCN3CCCC(O)C3)no2)c(Cl)c1 (stereo not drawn)	2.9	2.3	8.3	-0.1	-5.5	-1.9
CCCCNc1c2c3c(cccc3n(C)c1=O)C(=O)c1ccccc1-2	76.6*	175.9*	-17.5	-39.4	71.4*	140.2*
COc1ccc(CN(CCNC(=O)CCCCC(=O)NCCN(Cc2ccc(OC)cc2)C(C)C)C(C)C)cc1	82.3*	0.4	-31.4	-62.6	47.7*	-21.1
CCCCCCCC1CC(=O)C=C(C)C1C(=O)OCC (stereo not drawn)	-0.6	-0.6	-4.2	11.7*	14.1	-3.9
O=C(O)CC(SCC(=O)Nc1ccc(S(=O)(=O)N2CCCC2)cc1)C(=O)O (stereo not drawn)	-18.5	-0.7	-4.7	7.1	-2.7	-5.7
COc1ccc(NC(=O)COC(=O)c2ccc(OCc3c(C)noc3C)cc2)cc1OC	4.7	7.1	-16.7	-18.1	25.6	2.6
CN1C(=O)/C(=C/c2ccccc2F)Sc2ccc(C(=O)NCC3CCCO3)cc21 (stereo not drawn)	-6.9	13.0	-2.8	-3.9	-9.6	4.6
O=C(CN1C(=O)NC2(CCCCC2)C1=O)Nc1cccc2ncccc12	-24.6	0.3	-8.2	24.0*	8.0	1.4
CN1CCN(c2ccccc2/C=C2/C(=O)Nc3ccccc32)CC1	20.9	1.8	-18.7	-15.9	83.2*	-8.6
COc1ccc2[nH]c(=O)c(CNc3ccccc3OC)cc2c1	-2.6	1.8	3.1	-4.1	5.9	3.4
